Measured values taken from paper PMC7564034 (Acta Pharmaceutica Sinica. B, 2019).
Where two headings read alike, the source gives them in different places. One block for each compound: values may come before it.

Assays:
[1] = system: HUVECs; experiment: Capillary-like tube formation assay; type: cell-based; conditions: Homo sapiens, HUVEC, read-out: Inhibition of tube formation ability of HUVECs
In short: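 Conditioned medium was taken as supernatant after 24 h exposure to test compound (2, 10, 50 μmol/L). HUVECs were seeded at 5 × 10^4 cells/well on Matrigel and treated with this medium for 5.5 h under normoxia or hypoxia (1% O2, 5% CO2). Tubes were stained with calcein for 0.5 h before imaging.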

[2] = system: HUVECs; experiment: Wound healing migration assay; type: cell-based, human; conditions: 24 h
In short: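 Confluent HUVEC monolayers were scratched with sterile pipette tips and given fresh DMEM containing test compound. Cells were incubated under normoxia or hypoxia (1% O2, 5% CO2) and imaged at 0 and 24 h. Migration length = (scratch area 0 h − scratch area 24 h)/scratch length; n = 6.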

[3] = type: in vivo, Balb/c nude mice harboring LoVo xenografts; conditions: for Cmax / Tmax: Balb/c nude, mouse, plasma
In short: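 Male LoVo-xenograft nude mice (6 weeks old) received 10 mL/kg i.p., either once or daily for 8 days. Blood (~0.1 mL) was drawn from the oculi chorioideae vein into heparin tubes between 5 min and 96 h after the last dose, 5 mice per time point. Plasma was spun at 8000 rpm for 5 min and extracted with methanol. AUC0–∞ and the multiple/single ratio were derived.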

[4] = system: LoVo; experiment: Uptake of ginsenosides by LoVo in vitro; type: cell-based, human; conditions: compared to Rb1 and Rb2 (Fig. S5)
[5] = system: tumor vessels in LoVo xenografts; experiment: CD31/α-SMA double staining, pericyte coverage around tumor vessels; type: in vivo, Balb/c nude mice; conditions: 15 days i.p.; SMI, Rd-H 5 mg/kg; vs vehicle
In short: (§1)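 Tumors from mice given test compound i.p. for 15 days were fixed in 4% PFA and cut into 12 μm sections. Sections were stained overnight with anti-CD31 at 1:100; for pericyte coverage, anti-SMA at 1:100 was added. Cy5- or Cy2-conjugated secondary (1:200) was applied for 1 h at 37 °C. Confocal Z-stacks were reconstructed in 3D or as maximum intensity projections. Compared with vehicle.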

[6] = system: tumor vessels in LoVo xenografts; experiment: CD31 staining of tumor slides, microvessels and vessel branches; type: in vivo, Balb/c nude mice; conditions: 15 days i.p.
In short: as §1

[7] = type: in vivo, Balb/c nude mice harboring LoVo xenografts; conditions: 20 min after 15-day SMI treatment
In short: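 Male 6-week Balb/c nude mice (18 ± 1 g) bearing LoVo xenografts were given SMI intraperitoneally for 15 days. Tumors collected 20 min after the final dose were minced and digested 1 h in DMEM with 2 mg/mL collagenase type I and 0.1 mg/mL DNase I. Cells were split into endothelial, hematopoietic and other fractions; purity was checked by flow cytometry (anti-mouse CD45, viability stain). n = 3, mean ± SEM.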

[8] = Constituent ratio of ginsenosides in SMI, plasma, tumor and endothelial cells; type: in vivo, Balb/c nude mice harboring LoVo xenografts; conditions: 20 min after 15-day SMI treatment
In short: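 Tissues were sampled 20 min after the last dose of a 15-day i.p. course. Tumors were digested 1 h in DMEM with collagenase I (2 mg/mL) and DNase I (0.1 mg/mL), then strained through 40 μm mesh. CD31+ cells were enriched with PE anti-mouse CD31 and anti-PE magnetic particles, with purity checked by CD45/viability flow cytometry; n = 3. Each ratio = concentration of the constituent / summed eight ginsenosides.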

[9] = system: LoVo xenografts; experiment: Xenograft tumor growth, SMI or Rd combined with 5FU, 20-day treatment; type: in vivo, Balb/c mice; conditions: SMI 10 mL/kg/day or Rd 5 mg/kg/day i.p., 20 days, without 5FU
In short: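 LoVo-xenograft mice with all tumors above 50 mm3 were dosed i.p. for 20 days: 10 mL/kg/day, 5 mg/kg/day, and/or 5FU 15 mg/kg every 3 days. Body weight and tumor axes were recorded daily; tumor volume = 1/2 × a × b². Tumors were resected after treatment. Weight change was read after 17 days; mean ± SEM.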

[10] = type: in vivo, Balb/c nude mice harboring LoVo xenografts; conditions: for AUC0–∞ ratio Multiple/Single in tumors: 8-day vs single SMI 10 mL/kg/day i.p.
[11] = system: FGF; experiment: ELISA of FGF secretion in tumors; type: in vivo, Balb/c mice harboring LoVo xenografts; conditions: 15 days i.p.; SMI, Rd-H 5 mg/kg, Rb1, Rg1; vs vehicle
In short: (§2)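 Mice received test compound i.p. for 15 days. Tumors were harvested 20 min after the final dose and homogenized in RIPA buffer. VEGF and FGF were quantified by ELISA kit and normalized to protein content measured by BCA assay. Compared with vehicle.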

[12] = system: HUVECs; experiment: EDU staining; type: cell-based, human; conditions: Rd 2, 10, 50 μmol/L; 24 h; hypoxia
[13] = system: HUVEC; experiment: Uptake of ginsenosides by HUVEC in vitro; type: cell-based, human; conditions: compared to Rb1 and Rb2 (Fig. S5)
[14] = system: HUVECs; experiment: Cell viability assay; type: cell-based, human; conditions: Rd 1–50 μmol/L, SMI 5 μL/mL; 24 h; normoxia or hypoxia
In short: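 HUVECs were exposed to test compound for 24 h under normoxia or hypoxia (1% O2, 5% CO2). Viability was measured by MTT and expressed as a percentage of DMSO-treated cells under normoxia; n = 6.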

[15] = system: VEGF; experiment: ELISA of VEGF secretion in tumors; type: in vivo, Balb/c mice harboring LoVo xenografts; conditions: 15 days i.p., vs vehicle
In short: as §2

[16] = type: in vivo, mice harboring xenograft tumors; conditions: after intraperitoneal injection of Rb1, Rc, or Rd; data not shown
[17] = SMI i.p., single or multiple not given
[18] = after eight days of SMI 10 mL/kg/day i.p.
[19] = single dose of SMI 10 mL/kg i.p.

AUC0–∞ ratio Multiple/Single in plasma ([3]; 8-day vs single SMI 10 mL/kg/day i.p.): 5.28
Cmax ([3]; intraperitoneal, 10 mL/kg): ~10 µM
Cmax ([3]; ip, 10 mL/kg): 3200 ng/mL
Tmax ([3]; ip, 10 mL/kg): 240 min
Cmax ([3]; ip, 10 mL/kg/day): 10400 ng/mL
Tmax ([3]; ip, 10 mL/kg/day): 120 min
AUC0–∞ in plasma relative to those of Re, Rg1, Rg3 and Ro ([3]; after single or multiple SMI administration): more than 20 times
Uptake by LoVo [4]: superior uptake
Concentration of ginsenosides, endothelial cells (TECs) [7]: most abundant distribution in TECs
Constituent ratio in TECs [8]: 40.3%
Constituent ratio in plasma [8]: 16.0%
Constituent ratio in tumor tissues [8]: 34.3%
AUC0–∞ ratio Multiple/Single in tumors [10]: 10.53
AUC0–∞ of Rd in tumors, times higher than that of Rb1 [10, 17]: 8.0 times
AUC0–∞ of Rd in tumors, times higher than that of Rb2/Rb3 [10, 17]: 7.3 times
AUC0–∞ of Rd in tumors, times higher than that of Rc [10, 17]: 3.6 times
AUC0–∞ of Rd in tumors, times higher than that of Ro [10, 17]: 266.6 times
Uptake by HUVEC [13]: superior uptake
SMILES: CC(C)=CCC[C@](C)(O[C@@H]1O[C@H](CO)[C@@H](O)[C@H](O)[C@H]1O)[C@H]1CC[C@]2(C)[C@@H]1[C@H](O)C[C@@H]1[C@@]3(C)CC[C@H](O[C@@H]4O[C@H](CO)[C@@H](O)[C@H](O)[C@H]4O[C@@H]4O[C@H](CO)[C@@H](O)[C@H](O)[C@H]4O)C(C)(C)[C@@H]3CC[C@]12C [Rd, ginsenoside Rd]
inhibition at 2 µM [1]: 18%
inhibition at 10 µM [1]: 40%
inhibition at 50 µM [1]: 56%
Suppression of hypoxia-induced HUVEC migration ([2]; 50 μmol/L): 88%
Effect on HUVECs migration ([2]; Rd 2, 10 and 50 μmol/L or SMI, hypoxia): suppressed HUVECs migration concentration-dependently
Increase of pericyte coverage around microvessels [5]: 2.1 fold
Effect on microvessels, branches and pericyte coverage ([6]; Rd-L 0.5 mg/kg): very modest effects
Decrease of the number of CD31+ microvessels ([6]; SMI, Rd-H 5 mg/kg, vs vehicle): 37%
Decrease of vessel branches ([6]; SMI, Rd-H 5 mg/kg, vs vehicle): 59%
Effect on tumor growth, given alone [9]: no significant effect on tumor growth
Suppression of the secretion of FGF in tumors [11]: 68%
Effect on cellular proliferation of HUVECs (EDU/HOECHST) [12]: no significant effect on cellular proliferation
Effect on cell viability of HUVECs [14]: no effect on the cell viability
Reduction of the secretion of VEGF in tumors ([15]; Rd-L 0.5 mg/kg): 32%
Reduction of the secretion of VEGF in tumors ([15]; SMI, Rd-H 5 mg/kg, Rb1, Rg1): 32%

Cmax ([3]; ip, 10 mL/kg): 1600 ng/mL
Tmax ([3]; ip, 10 mL/kg): 10 min
Cmax ([3]; ip, 10 mL/kg/day): 1300 ng/mL
Tmax ([3]; ip, 10 mL/kg/day): 10 min
SMILES: CC(C)=CCC[C@](C)(O[C@@H]1O[C@H](CO)[C@@H](O)[C@H](O)[C@H]1O)[C@H]1CC[C@]2(C)[C@@H]1[C@H](O)C[C@@H]1[C@@]3(C)CC[C@H](O)C(C)(C)[C@@H]3[C@@H](O[C@@H]3O[C@H](CO)[C@@H](O)[C@H](O)[C@H]3O[C@@H]3O[C@@H](C)[C@H](O)[C@@H](O)[C@H]3O)C[C@]12C [Re]

Cmax ([3]; ip, 10 mL/kg): 2000 ng/mL
Tmax ([3]; ip, 10 mL/kg): 10 min
Cmax ([3]; ip, 10 mL/kg/day): 2100 ng/mL
Tmax ([3]; ip, 10 mL/kg/day): 10 min
SMILES: CC(C)=CCC[C@](C)(O[C@@H]1O[C@H](CO)[C@@H](O)[C@H](O)[C@H]1O)[C@H]1CC[C@]2(C)[C@@H]1[C@H](O)C[C@@H]1[C@@]3(C)CC[C@H](O)C(C)(C)[C@@H]3[C@@H](O[C@@H]3O[C@H](CO)[C@@H](O)[C@H](O)[C@H]3O)C[C@]12C [Rg1]
Suppression of the secretion of FGF in tumors [11]: 97%
Reduction of the secretion of VEGF in tumors ([15]; SMI, Rd-H 5 mg/kg, Rb1, Rg1): 1%

Cmax in plasma [3, 18]: 300 ng/mL
Time of maximum concentration in plasma [3, 18]: 20 min
Cmax in plasma [3, 19]: 100 ng/mL
Time of maximum concentration in plasma [3, 19]: 60 min
Detection in tumors over time ([10]; 20 min, 2, 12, 24, 96 h after single or multiple SMI administration): could not be identified at any time
Detection in plasma or tumor tissues [16]: neither Rg3 nor CK could be detected
SMILES: CC(C)=CCC[C@](C)(O)[C@H]1CC[C@]2(C)[C@@H]1[C@H](O)C[C@@H]1[C@@]3(C)CC[C@H](O[C@@H]4O[C@H](CO)[C@@H](O)[C@H](O)[C@H]4O[C@@H]4O[C@H](CO)[C@@H](O)[C@H](O)[C@H]4O)C(C)(C)[C@@H]3CC[C@]12C [Rg3]

Cmax in plasma [3, 18]: 3700 ng/mL
Time of maximum concentration in plasma [3, 18]: 20 min
Cmax in plasma [3, 19]: 3900 ng/mL
Time of maximum concentration in plasma [3, 19]: 60 min
AUC0–∞ ratio Multiple/Single in tumors [10]: 0.92
SMILES: CC1(C)CC[C@]2(C(=O)O[C@@H]3O[C@H](CO)[C@@H](O)[C@H](O)[C@H]3O)CC[C@]3(C)C(=CC[C@@H]4[C@@]5(C)CC[C@H](O[C@@H]6O[C@H](C(=O)O)[C@@H](O)[C@H](O)[C@H]6O[C@@H]6O[C@H](CO)[C@@H](O)[C@H](O)[C@H]6O)C(C)(C)[C@@H]5CC[C@]43C)[C@@H]2C1 [Ro, ginsenoside Ro]
